Data from ChEMBL document CHEMBL5380787, “Optimized M24B Aminopeptidase Inhibitors for CARD8 Inflammasome Activation” (J Med Chem, 2023).
Calls of active or inactive are those of the source. The calls are words filed in the database; no cut-off is given here.

Key:
[1] = test system: THP-1; assay: Induction of pyroptosis in PEPD/XPNPEP1 knockout human THP-1 cells assessed as LDH release at 20 uM incubated for 24 hrs; assay type: functional, cell-based
Method in brief: (§1)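 Cells (MV4;11, OCI-AML2 or THP-1; WT or the knockout named) plated at 5 × 10^5 cells/well and exposed to 20 μM compound for 24 h. LDH in the supernatant was measured relative to a Triton X-100 lysis control. For immunoblots, cells were washed in PBS, sonicated, protein-normalized, run on SDS-PAGE and probed for GSDMD cleavage. n = 3.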

[2] = Drug metabolism of the compound in human MV4-11 cells assessed as de-esterified metabolite formation by LC-MS analysis; assay type: ADME, cell-based
[3] = Stability in human MV4-11 cells assessed as retention time of parent compound incubated for 24 hrs by LC/MS analysis; assay type: ADME, cell-based; conditions: mv4-11, 24 h
Method in brief: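 Compound was held in MV4;11 conditioned medium for 24 h at 37 °C, then LC/MS was run, recording the retention times of the parent ester and its free acid.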

[4] = test system: THP-1; assay: Induction of pyroptosis in PEPD/XPNPEP1 knockout human THP-1 cells assessed as GSDMD clevage at 20 uM incubated for 24 hrs by immunoblot analysis; assay type: functional, cell-based; method in brief: as §1
[5] = test system: OCI-AML2; assay: Induction of cell death in human OCI-AML2 cells assessed as increase in PI uptake at 6.25 uM incubated for 6 hrs by PI staining based fluorescence analysis; assay type: functional
Method in brief: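 PI flux assay. 2 × 10^4 MV4;11 (WT, CARD8−/− or CASP1−/−) or OCI-AML2 cells in RPMI were given compound at 6.25 μM plus PI at 10 μM final. Fluorescence (Ex/Em 535/617 nm) was read every 5 min at 37 °C for 6 h, baseline-corrected to DMSO and normalized to the maximum response. n = 3.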

[6] = test system: RAW264.7; assay: Induction of pyroptosis in mouse RAW264.7 cells expressing NLRP1B allele 1 assessed as GSDMD clevage at 20 uM incubated for 24 hrs by immunoblot analysis; assay type: functional, cell-based
Method in brief: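 RAW264.7 cells, grown in DMEM with 10% FBS, plated at 5 × 10^5 cells/well and exposed to 20 μM compound for 24 h. Supernatant LDH was measured relative to a Triton X-100 lysis control; lysates were immunoblotted for GSDMD cleavage. n = 3.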

[7] = test system: THP-1; assay: Induction of pyroptosis in CARD8 knockout human THP-1 cells assessed as GSDMD cleavage at 20 uM incubated for 24 hrs by immunoblot analysis; assay type: functional, cell-based; method in brief: as §1
[8] = Stability of the compound in human MV4-11 cells assessed as de-esterification by measuring parent compound remaining measured after 24 hrs by LC-MS analysis; assay type: ADME, cell-based; conditions: read-out: Stability
Method in brief: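 Compound was incubated in conditioned medium from MV4;11 cells for 24 h at 37 °C, and LC/MS then measured intact ester remaining and the de-esterified free acid. n = 3, mean ± SEM.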

[9] = Drug metabolism in human MV4-11 cell culture supernatant assessed as (S)-1-((2S,3R)-3-amino-2-hydroxy-5-methylhexanoyl)pyrrolidine-2-carboxylic acid formation measured within 30 mins by LC-MS analysis; assay type: ADME, cell-based; conditions: mv4-11, 0.5 h
[10] = test system: MV4-11; assay: Cytotoxicity against human MV4-11 cells assessed as reduction in cell viability at 0.015 to 100 uM incubated for 24 hrs by celltiter-glo assay; assay type: functional; conditions: dose 0.015-100 µM
Method in brief: (§2)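 MV4;11 cells (WT or CASP1−/−), grown in RPMI 1640 with 10% FBS at 37 °C, 5% CO2, plated 2000 cells/well, dosed by pintool across 100 μM to 15.2 nM in three-fold steps for 24 h. Viability by CellTiter-Glo luminescence after 2 min shaking and 10 min at 25 °C. IC50 as mean ± SEM of three biological replicates.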

[11] = test system: MV4-11; assay: Cytotoxicity against CASP1 knockout human MV4-11 cells assessed as reduction in cell viability at 0.015 to 100 uM incubated for 24 hrs by celltiter-glo assay; assay type: functional; conditions: dose 0.015-100 µM; method in brief: as §2

Drug metabolism [2]	Retention_time [3]	remaining at 24 h [8]	Drug metabolism [9]	Compound	Activity [1]	Activity [4]	Activity [5]	Activity [6]	Activity [7]	Activity [10]	Activity [11]
Metabolite_Detected	2.82 min			COC(=O)[C@H](CC(C)C)NC(=O)[C@@H]1CCCN1C(=O)[C@@H](O)[C@H](N)CC(C)C	inactive	inactive	Active	inactive	inactive		
		50%	Metabolite_Detected	COC(=O)[C@@H]1CCCN1C(=O)[C@@H](O)[C@H](N)CC(C)C	inactive	inactive		inactive	inactive	28%	95%
